The nature of series [1]: Cytotoxicity against human HeLa cells after 5 days. Type of series: cell-based. To be noted: read-out: Maximal non-toxic dose 50. A digest of the protocol:
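HeLa (Ohio strain) cells plated at about 10^4 cells per ml in 24-well plates, kept at 33 °C in 3% CO2 in DMEM with 1% non-essential amino acids and 10% FCS. Exposed to decreasing compound concentrations for 5 days; viability read by neutral red uptake. MNTD50 (dose inhibiting less than 50% replication vs control) obtained by regression; triplicate.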

Series [2] addresses T1, Human rhinovirus A protease (Human rhinovirus sp.) (UniProt Q4U254).
T1 sequence (whole entry): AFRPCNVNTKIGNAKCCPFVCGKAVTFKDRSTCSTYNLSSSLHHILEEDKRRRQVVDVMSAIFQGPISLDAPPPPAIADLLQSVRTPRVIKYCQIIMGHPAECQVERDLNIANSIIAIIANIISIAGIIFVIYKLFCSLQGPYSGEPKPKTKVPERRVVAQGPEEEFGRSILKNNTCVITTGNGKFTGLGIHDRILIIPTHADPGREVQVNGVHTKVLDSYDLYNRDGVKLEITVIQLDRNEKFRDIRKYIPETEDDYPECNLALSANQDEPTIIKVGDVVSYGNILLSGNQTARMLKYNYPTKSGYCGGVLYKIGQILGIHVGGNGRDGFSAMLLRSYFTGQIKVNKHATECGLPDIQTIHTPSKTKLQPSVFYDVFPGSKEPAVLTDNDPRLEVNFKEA
The series can be described thus: Inhibition of HRV14 3C protease at 10 uM. The following applies: rhinovirus B14. The essentials:
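Recombinant HRV14 3C protease at 0.7 uM with EALFQ-pNA chromogenic substrate, compound at 10 µM final, 1% DMSO final. Buffer: 25 mM Hepes pH 7.5, 150 mM NaCl, 0.12 mM DTT, 1 mM EDTA. Started by adding enzyme; A405 read at 0 and 60 min at 30 °C. Percent inhibition vs uninhibited control; duplicates, mean ± SD.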

In series [3] the target is T1, Human rhinovirus A protease (Human rhinovirus sp.). The series can be described thus: Inhibition of HRV14 3C protease at 1 mM. The following applies: rhinovirus B14.
Series [4] has the same target. The series can be described thus: Inhibition of HRV14 3C protease in presence of dithiothreitol. The following applies: rhinovirus B14.
Series [5] shares this target. Briefly: Inhibition of HRV14 3C protease at 1 uM. To be noted: rhinovirus B14.
Series [6] has the same target. Briefly: Inhibition of HRV14 3C protease at 0.1 uM. The following applies: rhinovirus B14.
Series [7] concerns rhinovirus B14. Briefly: Antiviral activity against HRV14. Type of series: functional, organism-based. The following applies: Rhinovirus B; read-out: ID50 (the source's name). A digest of the protocol:
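HeLa (Ohio) monolayers at 33 °C, 3% CO2, in DMEM with 1% non-essential amino acids and 10% FCS. Infected with HRV-14 at MOI 0.1, then decreasing compound amounts added. After 24 h, freeze-thaw; supernatant titrated under 2% nutrient agar and plaques counted after neutral red staining. ID50 derived from plaque counts.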

Series [8] relates to Human alphaherpesvirus 2. Briefly: Antiviral activity against HSV2. The series is classed as functional, organism-based.
For series [9], the system named is Influenza A virus. Briefly: Antiviral activity against WSN influenza A virus. The series is classed as functional, organism-based. The essentials:
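Cell-based antiviral test in the VERO/MDCK cell set, run on 24-well plates by analogy with the HeLa/rhinovirus method. Activity was scored after 48 h of incubation at 37 °C under 5% CO2.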

A short description of series [10]: Inhibition of HRV 3C protease. Further details: species or system Human rhinovirus sp.
Series [11] concerns the target T1, Human rhinovirus A protease (Human rhinovirus sp.). The series can be described thus: Inhibition of HRV14 3C protease at 0.16 to 100 uM. The following applies: rhinovirus B14. A digest of the protocol: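 Colorimetric HRV14 3C protease assay: 0.7 uM enzyme, EALFQ-pNA substrate, Hepes pH 7.5 buffer with 0.12 mM DTT and 1 mM EDTA. Compound tested across 0.16 to 100 µM; p-nitroaniline release read at 405 nm after 60 min at 30 °C.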

≈ marks a conversion by molar mass, not a printed value. Calls of active or inactive are those of the source. The calls are words filed in the database; no cut-off is given here.

`NC(=O)c1cccc(C(=O)CCl)c1`: the MNTC at 120 h in series [1] was determined as 3.12 µg/mL. In series [2], the inhibition is above 50%.

`CC(=O)N[C@@H](CC(C)C)C(=O)N[C@@H](CC(C)C)C(=O)N[C@H](C=O)CCCNC(=N)N` returned an inhibition in [3] of 57%.

As to `NC(=O)c1cccc(C(=O)CBr)c1`, the MNTC at 120 h in series [1] is above 100 µg/mL. Besides, the result in series [4] was inactive. The inhibition amounted to 85% in series [2], 23% in series [5] and 4% in series [6]. Further, in [7], the IC50 came out at 25 µg/mL (≈ 103 µM). The outcome in series [8] and in series [9] was Active.

`NC(=O)c1cc(Cc2ccc3ccccc3c2)cc(C(=O)CCl)c1`: in series [1], the MNTC at 120 h is 0.75 µg/mL. Also, the result in series [4] was inactive. Besides, the inhibition was found to be 81% in series [2], 61% in [5] and 25% in series [6]. In series [7], the IC50 was above 0.75 µg/mL.

Regarding `NC(=O)c1cc(C(=O)CBr)cc(C(=O)Nc2ccc3ccccc3c2)c1`, the result in series [4] was inactive. Moreover, the inhibition was 80% in series [2], 19% in series [5] and 5% in [6].

As to `NC(=O)c1cc(Cc2ccccc2)cc(C(=O)CCl)c1`, the MNTC at 120 h in series [1] stood at 0.75 µg/mL. In addition, the outcome in series [4] was inactive. The inhibition in series [2] was determined as 91%; in [5], 79%; in [6], 14%. In series [7], the IC50 was above 0.75 µg/mL.

In series [10], `NC(=O)CCN(NC(=O)[C@H](Cc1ccccc1)NC(=O)OCc1ccccc1)C(=O)CBr` came in with an IC50 of 48 nM.

Regarding `NC(=O)c1cc(C(=O)CBr)cc(C(=O)Nc2ccccc2)c1`, in series [4], the result was inactive. Further, the inhibition was 86% in [2], 27% in series [5] and 8% in [6].

In the case of `NC(=O)c1cc(Cc2ccccc2)cc(C(=O)C(Br)Br)c1`, in [4], the result was inactive. The inhibition in series [2] was found to be 75%; in [5], 27%; in [6], 14%.

Molecule `CCOC(=O)CCn1c(=O)c2ccccc2n(CC(=O)c2ccccc2)c1=O` gave an IC50 in series [10] of 55400 nM.

The molecule `CCOC(=O)/C=C/[C@H](CCC(N)=O)CC(=O)[C@H](Cc1ccccc1)NC(=O)[C@H](CC(C)C)NC(=O)OCc1ccccc1` registered an IC50 in [10] of 540 nM.

Take `NC(=O)c1cccc(C(=O)C(Cl)Cl)c1`: the inhibition in [2] was above 50%.

In [2], `NC(=O)c1cccc(C(=O)C(Br)Br)c1` displayed an inhibition above 50%.

The molecule `NC(=O)c1cc(Cc2ccc3ccccc3c2)cc(C(=O)C(Br)Br)c1` came in with an inhibition in series [2] above 70%.

`NC(=O)c1cc(Cc2ccccc2)cc(C(=O)CBr)c1`: the result in series [4] was inactive. Moreover, the inhibition in series [2] is 68%; in series [5], 30%; in series [6] it was 0%.

In the case of `O=C(CBr)c1ccc2c(c1)C(=O)NC2`, the outcome in series [4] was inactive. Besides, the inhibition in series [2] was 70%; in series [5] it was 25%; in [6] it was 0%.

As for `NC(=O)c1cc(Cc2ccc3ccccc3c2)cc(C(=O)CBr)c1`, the result in series [4] was inactive. Further, the figures for the inhibition in series [2], in [5] and in [6] were 83%, 39% and 12%, respectively.

As to `NC(=O)c1cccc(C(=O)C(F)(F)F)c1`, the outcome in [11] was inactive.

On to `CCOC(=O)/C=C/[C@H](C[C@@H]1CCNC1=O)NC(=O)[C@@H](CC(=O)[C@@H](NC(=O)c1cc(C)on1)C(C)C)Cc1ccc(F)cc1`, for which, in series [4], the outcome was inactive.

What is called inhibition is how much of the control response was suppressed. Higher therefore signals a strong effect.

Source of the values: ChEMBL document CHEMBL1143989, “New anti-viral drugs for the treatment of the common cold” (Bioorg Med Chem, 2008).
